One series relates to CBP/p300 HAT activity. As to conditions: cited from earlier work.
The target of series [1] is T1, CBP bromodomain (Homo sapiens, UniProt Q92793). The series can be described thus: temperature shift assay. Format: binding.
In series [2] the target is T2, BRD4(2) (Homo sapiens, UniProt O60885). The series can be described thus: temperature shift assay. Format: binding. As to conditions: second bromodomain of BRD4.
The subject of series [3] is 41 other members of the human bromodomain family. The series can be described thus: temperature shift assay, selectivity panel. Format: binding. The conditions noted are these: 41 other bromodomains.
Series [4] has as its target T1, CBP bromodomain. Format: binding. The conditions noted are these: read-out: dissociation constant (KD); ITC, in solution.
The target in another series is p300 bromodomain (Homo sapiens, UniProt Q09472). The series can be described thus: isothermal titration calorimetry. As to conditions: read-out: dissociation constant (KD); ITC, in solution. Format: binding.
Chain of p300 bromodomain (Q09472 1049-1156 limits assumed): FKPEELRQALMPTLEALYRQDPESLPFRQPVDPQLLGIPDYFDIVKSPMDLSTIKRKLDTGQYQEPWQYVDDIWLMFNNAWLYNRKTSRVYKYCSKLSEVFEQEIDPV
A further series addresses BRD4(1) (Homo sapiens, UniProt O60885). The series can be described thus: isothermal titration calorimetry. Format: binding.
Series [5] addresses T2, BRD4(2). The series can be described thus: isothermal titration calorimetry. Format: binding.
Series [6] has as its system bromodomains of the BET family members. The series can be described thus: BLI selectivity screen, panel of 42 bromodomains. Format: binding. As to conditions: only BET family identified among 42 bromodomains.
The target in series [7] is T1, CBP bromodomain. The conditions noted are these: read-out: IC50 displacing H3K56ac from the CBP binding site; AlphaScreen, H3K56ac peptide.
Series [8] deals with T3, full-length CBP (Homo sapiens, UniProt Q92793). Format: cell-based. As to conditions: GFP-tagged full-length CBP.
T3 sequence (Q92793 whole entry): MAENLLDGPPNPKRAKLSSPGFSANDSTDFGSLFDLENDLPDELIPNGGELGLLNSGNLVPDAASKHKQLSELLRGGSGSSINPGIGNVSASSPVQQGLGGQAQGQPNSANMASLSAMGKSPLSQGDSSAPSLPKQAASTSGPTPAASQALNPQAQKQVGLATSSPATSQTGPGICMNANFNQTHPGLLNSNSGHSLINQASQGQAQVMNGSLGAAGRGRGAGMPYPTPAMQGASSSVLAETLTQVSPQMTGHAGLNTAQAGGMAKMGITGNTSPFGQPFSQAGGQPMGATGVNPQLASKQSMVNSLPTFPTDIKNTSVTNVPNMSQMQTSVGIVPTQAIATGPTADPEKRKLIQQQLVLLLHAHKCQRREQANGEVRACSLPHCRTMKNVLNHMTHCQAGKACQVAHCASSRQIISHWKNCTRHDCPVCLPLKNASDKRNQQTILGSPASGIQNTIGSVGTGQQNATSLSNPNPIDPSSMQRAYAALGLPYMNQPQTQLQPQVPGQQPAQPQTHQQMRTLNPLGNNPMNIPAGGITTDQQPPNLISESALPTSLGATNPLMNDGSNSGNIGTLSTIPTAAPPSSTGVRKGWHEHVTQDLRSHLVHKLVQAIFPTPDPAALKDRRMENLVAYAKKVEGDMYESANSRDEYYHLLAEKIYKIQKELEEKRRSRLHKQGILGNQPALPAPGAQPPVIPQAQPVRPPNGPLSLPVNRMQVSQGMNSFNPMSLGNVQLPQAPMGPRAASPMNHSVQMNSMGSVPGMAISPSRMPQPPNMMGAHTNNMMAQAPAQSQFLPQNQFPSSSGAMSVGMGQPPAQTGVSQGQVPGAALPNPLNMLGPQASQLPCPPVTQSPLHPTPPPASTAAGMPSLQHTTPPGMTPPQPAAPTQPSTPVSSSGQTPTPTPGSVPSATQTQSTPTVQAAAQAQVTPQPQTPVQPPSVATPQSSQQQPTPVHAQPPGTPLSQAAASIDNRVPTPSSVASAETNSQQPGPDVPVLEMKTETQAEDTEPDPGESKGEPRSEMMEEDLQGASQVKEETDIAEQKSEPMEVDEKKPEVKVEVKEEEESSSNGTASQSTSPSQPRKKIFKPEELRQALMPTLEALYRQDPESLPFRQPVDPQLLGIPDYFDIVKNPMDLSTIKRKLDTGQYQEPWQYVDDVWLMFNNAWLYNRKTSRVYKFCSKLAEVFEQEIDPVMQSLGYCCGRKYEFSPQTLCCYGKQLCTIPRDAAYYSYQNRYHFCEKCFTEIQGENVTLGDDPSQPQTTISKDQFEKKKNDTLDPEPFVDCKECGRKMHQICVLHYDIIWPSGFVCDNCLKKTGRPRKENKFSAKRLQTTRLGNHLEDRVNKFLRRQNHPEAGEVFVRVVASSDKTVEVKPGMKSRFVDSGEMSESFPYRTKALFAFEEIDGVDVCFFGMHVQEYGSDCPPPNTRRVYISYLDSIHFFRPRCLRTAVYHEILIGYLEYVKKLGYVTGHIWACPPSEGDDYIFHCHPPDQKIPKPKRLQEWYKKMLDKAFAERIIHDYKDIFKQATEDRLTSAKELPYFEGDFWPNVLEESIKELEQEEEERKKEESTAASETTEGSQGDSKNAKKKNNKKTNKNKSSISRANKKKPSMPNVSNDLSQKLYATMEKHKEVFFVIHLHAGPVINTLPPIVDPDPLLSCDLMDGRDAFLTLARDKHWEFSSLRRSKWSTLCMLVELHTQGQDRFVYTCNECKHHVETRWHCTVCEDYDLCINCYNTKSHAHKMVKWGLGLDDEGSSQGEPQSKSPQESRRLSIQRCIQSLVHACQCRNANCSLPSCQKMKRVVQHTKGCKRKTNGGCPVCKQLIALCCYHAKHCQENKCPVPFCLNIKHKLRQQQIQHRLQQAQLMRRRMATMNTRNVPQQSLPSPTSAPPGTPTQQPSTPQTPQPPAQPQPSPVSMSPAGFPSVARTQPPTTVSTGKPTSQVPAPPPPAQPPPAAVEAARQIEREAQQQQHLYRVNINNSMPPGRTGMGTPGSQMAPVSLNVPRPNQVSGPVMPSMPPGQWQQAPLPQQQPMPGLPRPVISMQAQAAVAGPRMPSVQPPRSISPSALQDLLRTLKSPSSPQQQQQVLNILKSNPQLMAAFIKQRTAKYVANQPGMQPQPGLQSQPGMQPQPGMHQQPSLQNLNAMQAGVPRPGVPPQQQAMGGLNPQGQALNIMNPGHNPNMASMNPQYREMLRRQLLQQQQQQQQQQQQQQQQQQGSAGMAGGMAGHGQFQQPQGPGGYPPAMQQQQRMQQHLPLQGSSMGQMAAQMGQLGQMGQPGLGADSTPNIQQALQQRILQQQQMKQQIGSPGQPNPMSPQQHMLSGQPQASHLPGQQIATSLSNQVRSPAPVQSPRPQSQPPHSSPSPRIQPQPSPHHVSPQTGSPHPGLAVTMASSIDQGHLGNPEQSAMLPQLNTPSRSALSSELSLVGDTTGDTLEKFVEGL
The next series has as its target isolated CBP bromodomain (Homo sapiens, UniProt Q92793). The series can be described thus: NanoBRET, NanoLuc CBP bromodomain / Halo-tagged Histone H3.3. As to conditions: read-out: cellular IC50, construct containing the bromodomain only. Format: cell-based.
In series [9] the target is T3, full-length CBP. Format: cell-based. As to conditions: NanoBRET dose response.
Another series has as its target full-length GFP-BRD4 (Homo sapiens, UniProt O60885). The series can be described thus: NanoBRET, full-length BRD4. Format: cell-based.
Series [10] relates to 12 stimulated primary human co-cultured cell types. The series can be described thus: BioMAP panel of stimulated primary co-cultured cell types. Format: cell-based. In outline: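 BioMAP profiling in four human haematopoietic co-culture systems, each treated with test compound: Sag and LPS (peripheral blood mononuclear cells with venular endothelial cells), BT (B cells with peripheral blood mononuclear cells), and IMphg (venular endothelial cells with M1 macrophages). Marker protein read-outs were monitored.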

Series [11] deals with MLL-CBP immortalized murine bone marrow cells. The series can be described thus: WST1 cytotoxicity assay. Format: cell-based, mouse. The conditions noted are these: significant cytotoxicity only at high concentrations and prolonged exposure. In outline: (§1)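 WST1 cytotoxicity assay. Cells were murine bone marrow cells immortalized by retroviral MLL-CBP expression, or MLL-AF9 leukemic blasts isolated from mice transplanted with bone marrow retrovirally expressing that oncogene. Signal was expressed as mean percentage of vehicle-treated cells ±SD, n=4; ANOVA with Dunnett multiple comparison.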

The test system is the same in series [12]. The series can be described thus: clonogenic growth and replating in methylcellulose. Format: cell-based, mouse. The conditions noted are these: more apparent upon re-plating. In outline:
(§2)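 Methylcellulose colony formation with serial re-plating, using either MLL-CBP immortalized murine bone marrow progenitors or MLL-AF9 leukemic blasts treated with test compound. Colonies are expressed as mean percentage of vehicle-treated ±SD, n=2; ANOVA with Dunnett multiple comparison.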

The subject of series [13] is primary murine MLL-AF9+ leukemic blasts. The series can be described thus: clonogenic re-plating assay in methylcellulose. Format: cell-based, mouse. In a few lines: as §2
For series [14] the test system is unchanged. The series can be described thus: WST1 cytotoxicity assay. Format: cell-based, mouse. In a few lines: as §1
The test system of series [15] is MLL-AF9 expressing blasts. The series can be described thus: extreme limiting dilution analysis. Format: cell-based, mouse. The conditions noted are these: 5µM for 3 days; vehicle 1/2.3. In outline:
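MLL-AF9 leukemic blasts from diseased mice were exposed ex vivo to 5 µM test compound or DMSO for 3 days, then plated at limiting dilution (highest dose 10 cells). A limiting dilution model fitted on a log-fraction plot gave stem cell frequency with 95% confidence intervals. Groups were compared by an overall chi-square test.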

A short description of another series: pharmacokinetic study. Format: in vivo. As to conditions: mice.
The subject of series [16] is MLL-AF9+ AML cells. The series can be described thus: cell surface marker expression after liquid culture exposure. Format: cell-based, mouse. As to conditions: 5 µM, 3 days.
Series [17] relates to MLL-AF9+ AML cells. The series can be described thus: transplantation of pre-treated MLL-AF9+ AML cells into secondary recipients. Format: in vivo, mice. The conditions noted are these: cells pre-treated 5 µM 3 days; 5-50 x 10^3 cells transplanted. In outline: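 Leukemic blasts were taken from mice that developed AML after transplantation of bone marrow retrovirally expressing MLL-AF9. Blasts were treated ex vivo with 5 µM test compound or DMSO for 3 days. Limiting doses (50 000, 10 000, 5 000, 500 cells) went into irradiated syngeneic secondary recipients, n=4/5 per group. Disease-free survival was compared by log-rank (Mantel-Cox) test.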

Series [18] relates to 12 human cell lines that form visible colonies in methylcellulose. The series can be described thus: clonogenic growth in methylcellulose, human leukemic cell line panel. Format: cell-based. The conditions noted are these: all 12 colony-forming human leukemic lines.
The next series deals with KASUMI-1. The series can be described thus: clonogenic growth in methylcellulose. Format: cell-based, human. As to conditions: dose dependent. In a few lines:
(§3)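 Human leukemic cell lines were plated in methylcellulose with different doses of test compound, and colony growth was scored. Counts are mean percentage of vehicle-treated ±SD, n=3; ANOVA with Dunnett multiple comparison.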

The test system of the next series is SEM cells. The series can be described thus: clonogenic growth in methylcellulose. Format: cell-based, human. The conditions noted are these: dose dependent. In a few lines: as §3
A further series relates to MOLM13. The series can be described thus: clonogenic growth in methylcellulose. The conditions noted are these: dose dependent. Format: cell-based, human. In outline:
as §3

The subject of series [19] is KASUMI-1 cells. The series can be described thus: cell cycle analysis by flow cytometry. Format: cell-based, human. As to conditions: day 2 and 3, more pronounced at day 6.
Series [20] has as its system KASUMI-1 cells. The series can be described thus: apoptosis, 7-AAD/AnnexinV staining. The conditions noted are these: prolonged exposure, day 5, liquid culture. Format: cell-based, human.
Series [21] has as its system primary blast cells from AML patients. The series can be described thus: clonogenic growth of primary cells in methylcellulose. Format: cell-based, human. As to conditions: five AML patients. In a few lines:
(§4)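 Primary human cells were grown in methylcellulose with test compound: CD34+ cells from healthy donors (n=3) or AML patient blasts (n=5). Colonies and cell numbers are expressed as mean percentage of vehicle-treated ±SD; ANOVA with Dunnett. Morphology was assessed by Giemsa-Wright stain after DMSO or 5 µM treatment.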

Series [22] concerns peripheral CD34+ cells from healthy donors. The series is described as above. Format: cell-based, human. As to conditions: three healthy donors. In a few lines:
as §4

Series [23] relates to KASUMI-1, MOLM13 and SEM cells. The series can be described thus: WST1 proliferation/survival assay, single agents and combinations. Format: cell-based, human. As to conditions: for activity alone in WST1 assay: single agent, different for each cell line.
Another series deals with MOLM13 cells. The series can be described thus: WST1 proliferation/survival assay, combination. Format: cell-based, human. As to conditions: combination with doxorubicin.
The next series deals with p300 (Homo sapiens, UniProt Q09472). The series can be described thus: ChIP-PCR of p300 occupancy at TNFSF13B and ID2. Format: cell-based. The conditions noted are these: KASUMI-1, 3 µM.
Chain of p300 (Q09472 whole entry): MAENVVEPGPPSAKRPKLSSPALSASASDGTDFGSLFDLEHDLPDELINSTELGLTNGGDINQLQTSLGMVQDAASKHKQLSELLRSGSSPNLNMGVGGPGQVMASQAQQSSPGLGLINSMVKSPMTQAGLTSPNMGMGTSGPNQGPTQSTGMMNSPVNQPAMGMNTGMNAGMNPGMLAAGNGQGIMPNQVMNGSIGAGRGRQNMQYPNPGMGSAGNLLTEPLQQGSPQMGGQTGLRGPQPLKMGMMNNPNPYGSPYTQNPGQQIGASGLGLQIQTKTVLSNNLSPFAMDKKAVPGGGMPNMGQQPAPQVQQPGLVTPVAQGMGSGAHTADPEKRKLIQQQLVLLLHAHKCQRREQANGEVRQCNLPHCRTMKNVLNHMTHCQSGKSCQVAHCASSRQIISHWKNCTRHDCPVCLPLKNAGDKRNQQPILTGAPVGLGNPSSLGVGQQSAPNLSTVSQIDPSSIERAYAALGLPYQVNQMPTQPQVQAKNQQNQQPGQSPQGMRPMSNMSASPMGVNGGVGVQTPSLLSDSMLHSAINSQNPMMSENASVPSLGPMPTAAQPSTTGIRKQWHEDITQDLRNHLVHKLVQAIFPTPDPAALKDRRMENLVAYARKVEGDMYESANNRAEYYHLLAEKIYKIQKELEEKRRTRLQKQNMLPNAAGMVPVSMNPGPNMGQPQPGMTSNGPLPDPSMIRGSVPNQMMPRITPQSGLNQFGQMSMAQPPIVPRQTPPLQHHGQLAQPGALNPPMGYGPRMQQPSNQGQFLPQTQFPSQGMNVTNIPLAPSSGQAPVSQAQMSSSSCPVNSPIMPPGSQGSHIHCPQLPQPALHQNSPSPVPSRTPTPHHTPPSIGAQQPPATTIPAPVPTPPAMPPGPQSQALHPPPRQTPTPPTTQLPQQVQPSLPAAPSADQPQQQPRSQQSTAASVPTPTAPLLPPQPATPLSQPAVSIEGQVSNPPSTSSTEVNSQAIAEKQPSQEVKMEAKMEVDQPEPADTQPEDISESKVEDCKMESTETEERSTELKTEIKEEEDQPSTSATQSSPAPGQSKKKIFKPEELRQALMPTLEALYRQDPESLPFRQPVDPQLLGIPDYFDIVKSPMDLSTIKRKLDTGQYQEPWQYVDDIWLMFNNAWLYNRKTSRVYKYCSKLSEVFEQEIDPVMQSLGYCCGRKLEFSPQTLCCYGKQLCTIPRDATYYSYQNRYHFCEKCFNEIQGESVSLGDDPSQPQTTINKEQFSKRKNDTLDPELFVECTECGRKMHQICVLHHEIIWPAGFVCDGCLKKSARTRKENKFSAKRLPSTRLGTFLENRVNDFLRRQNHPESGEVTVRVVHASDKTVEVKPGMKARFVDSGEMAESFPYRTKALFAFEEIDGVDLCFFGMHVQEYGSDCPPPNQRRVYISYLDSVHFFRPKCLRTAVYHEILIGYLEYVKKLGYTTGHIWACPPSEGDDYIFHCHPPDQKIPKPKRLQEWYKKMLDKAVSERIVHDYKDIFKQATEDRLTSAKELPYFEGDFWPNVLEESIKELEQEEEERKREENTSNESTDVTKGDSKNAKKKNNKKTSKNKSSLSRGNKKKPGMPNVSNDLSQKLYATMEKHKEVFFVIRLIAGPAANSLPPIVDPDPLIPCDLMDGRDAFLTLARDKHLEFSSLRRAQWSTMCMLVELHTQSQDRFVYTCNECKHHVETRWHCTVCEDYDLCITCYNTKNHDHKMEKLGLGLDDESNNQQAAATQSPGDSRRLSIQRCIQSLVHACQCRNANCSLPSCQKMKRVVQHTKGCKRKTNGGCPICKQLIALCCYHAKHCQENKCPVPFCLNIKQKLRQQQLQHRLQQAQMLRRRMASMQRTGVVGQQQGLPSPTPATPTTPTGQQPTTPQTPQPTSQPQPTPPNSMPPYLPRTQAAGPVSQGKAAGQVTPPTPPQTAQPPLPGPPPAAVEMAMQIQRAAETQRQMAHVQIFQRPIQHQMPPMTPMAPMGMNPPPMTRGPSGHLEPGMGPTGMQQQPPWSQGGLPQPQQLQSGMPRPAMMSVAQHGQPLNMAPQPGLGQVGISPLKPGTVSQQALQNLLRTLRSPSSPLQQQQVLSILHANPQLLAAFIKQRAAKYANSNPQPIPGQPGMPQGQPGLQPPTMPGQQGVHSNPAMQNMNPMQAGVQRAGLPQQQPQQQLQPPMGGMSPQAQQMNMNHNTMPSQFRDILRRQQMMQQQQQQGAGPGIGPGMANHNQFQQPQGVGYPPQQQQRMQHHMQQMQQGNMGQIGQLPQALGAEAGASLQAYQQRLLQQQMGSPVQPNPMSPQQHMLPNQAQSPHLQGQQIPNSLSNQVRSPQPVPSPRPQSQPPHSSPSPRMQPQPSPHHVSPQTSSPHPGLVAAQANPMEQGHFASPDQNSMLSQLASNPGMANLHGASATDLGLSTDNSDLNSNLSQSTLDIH
The target of the next series is CBP (Homo sapiens, UniProt Q92793). As to conditions: BLI.
Chain of CBP (Q92793 1085-1192 limits assumed): as the sequence (Q09472 1049-1156 limits assumed) above, with S47N, I73V, Y93F, S98A counted along it
A further series has as its target α1A (Homo sapiens, UniProt P35348). The conditions noted are these: both stereoisomers; low µM region.
The test system of a further series is 5HT1. As to conditions: both stereoisomers; low µM region.
The target of a further series is H3K56ac peptide. The series can be described thus: ITC.

Several values for one entry are separate records, joined by “and”; a condition that tells them apart may be missing. Equal values may be shown once.

T1 sequence (Q92793 1085-1192 limits assumed): as the sequence (Q09472 1049-1156 limits assumed) above, with S47N, I73V, Y93F, S98A counted along it
Chain of isolated CBP bromodomain (Q92793 1085-1192 limits assumed): as the sequence (Q09472 1049-1156 limits assumed) above, with S47N, I73V, Y93F, S98A counted along it

Consider `CC1=NN(c2ccc(C(=O)O)cc2)C(=O)/C1=C\c1ccc(-c2cc(C)c(C)cc2[N+](=O)[O-])o1` [C646], for which the HAT inhibitory activity entry in the series with CBP/p300 HAT activity was “low µM activity”.

On to `CCC(=O)N1CCOc2c(cc(-c3ccc(OC)c(OC)c3)cc2OC[C@H]2CCCN(C)C2)C1` [I-CBP112], for which the “ΔTm (stabilization of melting temperature)” value at CBP bromodomain [1] is 7.8 ºC. For the same compound, on BRD4(2) [2], the thermal shift (ΔTm) is 0.6 °C. The ΔTm values result in series [3] was “low”. Moreover, the Kd at CBP bromodomain [4] was 151 ± 6 nM; on p300 bromodomain, 167 ± 8 nM; at BRD4(1) (ITC), 5600 nM; on BRD4(2) [5] (ITC) it was 20000 nM; on CBP, 142 nM. Besides, the fold selectivity on BRD4(1) (CBP over BRD4(1), from ITC KDs) was 37 fold; at BRD4(2) [5] (CBP over BRD4(2), from ITC KDs) it was 132 fold. Also, the “off-target activity in BLI screen” value in [6] is “weak off-target activity”. Besides, the figures for the IC50 at CBP bromodomain [7] and at isolated CBP bromodomain were 170 nM and 600 ± 50 nM, respectively. On full-length CBP [8], the FRAP recovery times entry was “did not lead to decreased recovery times”. Moreover, the “effect on recruitment of full-length CBP to chromatin” value at full-length CBP [9] is recorded as “no significant effect”. At full-length GFP-BRD4, the “displacement of full-length BRD4” value was “No displacement”. Further, in [10], the “expression level of CCL2” value is recorded as “no effect”. Besides, the “expression level of Selectin (CD62)” value in series [10] is listed as “no effect”. Moreover, in [10], the “expression of IL10” value is on record as “down-regulated”. Also, the “expression of VCAM1/CD106” value in [10] was “down-regulated”. The “secreted IgG” value in [10] was “up-regulated”. Further, the cell survival entry in [11] was “did not affect cell survival”. Moreover, the clonogenic growth result is “significantly reduced” in series [12]; “significantly reduced” in series [18]; “significantly impaired” with KASUMI-1; “significantly impaired” with SEM cells; “significantly impaired” in the series on MOLM13. Also, in [13], the “self-renewal in clonogenic re-plating” value was “significantly impaired”. In addition, the cytotoxicity result in [14] is reported as “without significant cytotoxicity”. In series [15], the “estimated stem cell frequency” value is “significant decrease and 1/13”. In “pharmacokinetic study” (IP 3 mg/kg), the AUC turned out to be 384 ng/h/mL. In the series “pharmacokinetic study” (IP 3 mg/kg), this compound registered a half-life of 36 ± 6 min. Further, the “mean Cmax” value in “pharmacokinetic study” (IP 3 mg/kg) was 590 ng/mL. Also, in the series “pharmacokinetic study” (IP vs IV, (AUCt/Dip)/(AUC∞/Div)), the “bioavailability F%” value is on record as 114 ± 63%. For the same compound, the blood clearance result in “pharmacokinetic study” (IV 1.2 mg/kg) is on record as “high”. For the same compound, the volume distribution result in “pharmacokinetic study” (IV 1.2 mg/kg) is on record as “moderate”. Further, the highest concentration (Cmax) in the series “pharmacokinetic study” (read-out: mean Cmax, IP 3 mg/kg, n=3) was determined as 1260 ± 740 nM. For the same compound, in the series on MLL-AF9+ AML cells [16], the c-Kit/CD117 expression result is recorded as “slightly decreased”. In addition, the “granulocyte marker Gr-1 expression” value in the series on MLL-AF9+ AML cells [16] is reported as “slightly decreased”. Also, the “time of disease development in recipient mice” value in the series on MLL-AF9+ AML cells [17] is given as “significantly later”. In the series with KASUMI-1 cells [19], the cell cycle effect entry is given as “prominent G1 arrest”. For the same compound, in the series with KASUMI-1 cells [20], the apoptosis entry is recorded as “signs of apoptosis”. Also, in [21], the “number of colonies and cells in MC” value is “dose dependent reduction”. Moreover, in series [22], the “colony number in MC” value is given as “did not affect”. For the same compound, the “synergy (Chou-Talalay)” value is reported as “strong synergy” in series [23] (combination with JQ1) and “strong synergy” in [23] (combination with doxorubicin, except MOLM13). Besides, the synergism result with MOLM13 cells is “less pronounced”. Further, the “displacement of p300 from chromatin” value at p300 (8h) is recorded as “did not see significant displacement”. Besides, the p300 occupancy entry at p300 (4 days, vs DMSO) is given as “increased p300 occupancy”. Besides, the “interaction in selectivity panel” value on α1A and in the series with 5HT1 was “weak interaction” in each case.

As to `Cc1sc2c(c1C)C(c1ccc(Cl)cc1)=N[C@@H](CC(=O)OC(C)(C)C)c1nnc(C)n1-2` [JQ1, reference compound], in series [10], the “expression of IL10” value is on record as “down-regulated”, the “expression of VCAM1/CD106” value is “down-regulated” and the “secreted IgG” value is “strongly down-regulated”. Moreover, the “activity alone in WST1 assay” value in series [23] is given as “low nM activity”.

As for `COc1cccc2c1C(=O)c1c(O)c3c(c(O)c1C2=O)C[C@@](O)(C(=O)CO)C[C@@H]3O[C@H]1C[C@H](N)[C@H](O)[C@H](C)O1` [doxorubicin, reference compound], in series [23], the “activity alone in WST1 assay” value is “low nM activity”.

CBP bromodomain (domain or fragment) displayed a Kd with H3K56ac peptide of 13800 nM.

Source of the values: PMC4948672 (Cancer research, 2015).
